From ChEMBL document CHEMBL1140738, “New trisubstituted 1,2,4-triazole derivatives as potent ghrelin receptor antagonists. 3. Synthesis and pharmacological in vitro and in vivo evaluations” (J Med Chem, 2008)
Activity calls are given as the source filed them. The rule behind the calls is not given here. Where a SMILES comes first, the peptide text is derived from it. [ ]: non-standard residue; d: D form. dTrp(2-Me) = Cc1[nH]c2ccccc2c1C[C@@H](N)C(=O)O

Experiments:
[1] = biological target: T1, Growth hormone secretagogue receptor type 1 (Homo sapiens, UniProt Q92847); assay: Displacement of 125I]-His9-ghrelin from human GHSR1a expressed in LLCPK1 cells; format: cell-based, LLC-PK1
T1 sequence (Q92847 whole entry): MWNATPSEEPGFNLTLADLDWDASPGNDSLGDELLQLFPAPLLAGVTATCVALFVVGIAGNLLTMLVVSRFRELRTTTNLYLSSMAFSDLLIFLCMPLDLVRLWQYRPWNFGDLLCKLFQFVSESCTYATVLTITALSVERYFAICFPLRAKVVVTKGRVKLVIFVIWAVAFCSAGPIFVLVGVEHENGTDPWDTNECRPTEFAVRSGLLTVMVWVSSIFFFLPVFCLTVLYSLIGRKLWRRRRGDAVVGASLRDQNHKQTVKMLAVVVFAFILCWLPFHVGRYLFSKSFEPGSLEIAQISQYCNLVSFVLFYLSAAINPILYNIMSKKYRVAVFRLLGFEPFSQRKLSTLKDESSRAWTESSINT
How it was run: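 Competition binding with membranes from LLC PK-1 cells transiently transfected with human GHS-R1a, incubated with 125I-His9-ghrelin and increasing concentrations of compound.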

[2] = biological target: T1, Growth hormone secretagogue receptor type 1; assay: Agonist activity at GHSR1a expressed in CHO cells assessed as accumulation of intracellular calcium level at 10 uM relative to ghrelin; format: functional, cell-based
How it was run: (§1)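 CHO cells transiently expressing GHS-R1a; intracellular Ca2+ accumulation read as fluorescence output. Increasing agonist concentrations were tested for dose-response; single-point activation at 10^-5 M is expressed as percent of the maximal response to ghrelin at 10^-7 M (100%).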

[3] = biological target: T1, Growth hormone secretagogue receptor type 1; assay: Antagonist activity at GHSR1a expressed in CHO cells assessed as inhibition of ghrelin induced accumulation of intracellular calcium; format: functional, cell-based
How it was run: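 Antagonism measured in CHO cells transiently transfected with GHS-R1a: ghrelin dose-response curves of [Ca2+]i accumulation (fluorescence) run in the presence of various concentrations of test compound.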

Rattus norvegicus [4] = assay: Effect on growth hormone secretion at 160 ug/kg, sc; format: functional
How it was run: (§2)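 Infant rats given sc injection of compound at 160 µg/kg and/or hexarelin at 80 µg/kg; plasma rat GH measured (ng/mL).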

Rattus norvegicus [5] = assay: Effect on growth hormone secretion in infant rat at 80 ug/kg, sc at 160 ug/kg, sc in presence of hexarelin; format: functional; how it was run: as §2
Rattus norvegicus [6] = assay: Inhibition of hexarelin induced food intake in rat at 80 ug/kg, sc; format: functional
[7] = biological target: Motilin receptor (Homo sapiens) (UniProt O43193); assay: Binding affinity at motilin receptor at 10 uM
Motilin receptor (Homo sapiens), sequence (O43193 whole entry): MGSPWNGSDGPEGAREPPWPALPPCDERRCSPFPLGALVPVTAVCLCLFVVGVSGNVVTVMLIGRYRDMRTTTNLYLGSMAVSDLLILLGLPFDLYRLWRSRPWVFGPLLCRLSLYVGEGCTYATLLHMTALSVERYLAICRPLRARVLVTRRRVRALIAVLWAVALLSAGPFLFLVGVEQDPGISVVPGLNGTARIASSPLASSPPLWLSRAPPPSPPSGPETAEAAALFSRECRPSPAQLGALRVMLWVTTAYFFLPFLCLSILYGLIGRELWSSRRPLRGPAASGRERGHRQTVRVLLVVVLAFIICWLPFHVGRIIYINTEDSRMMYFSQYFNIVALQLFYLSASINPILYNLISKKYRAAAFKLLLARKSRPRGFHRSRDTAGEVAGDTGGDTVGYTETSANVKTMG

Rattus norvegicus [8] = assay: Inhibition of hexarelin induced food intake in rat at 20 ug/kg, sc; format: functional
[9] = biological target: Vasopressin V1a receptor (Homo sapiens) (UniProt P37288); assay: Binding affinity at vasopressin 1a receptor at 10 uM
Vasopressin V1a receptor (Homo sapiens), sequence (P37288 whole entry, looked up): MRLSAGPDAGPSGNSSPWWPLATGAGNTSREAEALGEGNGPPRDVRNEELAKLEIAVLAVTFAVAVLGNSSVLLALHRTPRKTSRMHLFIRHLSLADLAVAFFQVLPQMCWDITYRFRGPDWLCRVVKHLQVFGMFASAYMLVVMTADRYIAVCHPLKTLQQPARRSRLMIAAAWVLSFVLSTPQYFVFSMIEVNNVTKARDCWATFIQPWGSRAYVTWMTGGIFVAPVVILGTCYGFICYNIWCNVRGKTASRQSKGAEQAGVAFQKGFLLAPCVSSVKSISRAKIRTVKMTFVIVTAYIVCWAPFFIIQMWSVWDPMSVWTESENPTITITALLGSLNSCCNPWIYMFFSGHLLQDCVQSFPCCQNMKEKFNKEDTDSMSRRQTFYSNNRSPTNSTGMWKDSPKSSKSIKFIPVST

Rattus norvegicus [10] = assay: Inhibition of hexarelin induced food intake per 100 gm of body weight in rat at 20 ug/kg, sc after 6 hrs; format: functional
How it was run: (§3)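 Rats dosed subcutaneously with compound (160 µg/kg alone, or graded 20, 80, 160, 320 µg/kg) with or without hexarelin 80 µg/kg sc. Cumulative food intake at 2 and 6 h expressed as g food per 100 g body weight; % variation versus hexarelin at 6 h = 100 × (compound+hexarelin − hexarelin)/hexarelin.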

Rattus norvegicus [11] = assay: Inhibition of hexarelin induced food intake per 100 gm of body weight in rat at 20 ug/kg, sc after 2 hrs; format: functional; how it was run: as §3
[12] = biological target: T2, Cholecystokinin receptor type A (Homo sapiens) (UniProt P32238); assay: Binding affinity at CCK1 receptor at 10 uM
T2 sequence (whole entry): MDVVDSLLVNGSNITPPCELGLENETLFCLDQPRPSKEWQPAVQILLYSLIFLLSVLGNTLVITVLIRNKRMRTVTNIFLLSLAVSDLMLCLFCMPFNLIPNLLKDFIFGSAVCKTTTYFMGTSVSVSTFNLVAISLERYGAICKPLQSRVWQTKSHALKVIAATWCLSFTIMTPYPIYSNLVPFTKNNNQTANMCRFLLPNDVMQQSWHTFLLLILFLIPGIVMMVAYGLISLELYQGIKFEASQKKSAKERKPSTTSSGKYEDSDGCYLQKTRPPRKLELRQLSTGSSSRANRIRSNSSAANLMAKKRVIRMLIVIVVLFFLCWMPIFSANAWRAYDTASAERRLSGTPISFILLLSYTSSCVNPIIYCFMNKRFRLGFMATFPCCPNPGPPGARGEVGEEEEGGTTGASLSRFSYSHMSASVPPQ

Rattus norvegicus [13] = assay: Inhibition of hexarelin induced food intake per 100 gm of body weight in rat at 80 ug/kg, sc after 2 hrs; format: functional; how it was run: as §3
Rattus norvegicus [14] = assay: Inhibition of hexarelin induced food intake per 100 gm of body weight in rat at 320 ug/kg, sc after 6 hrs; format: functional; how it was run: as §3
[15] = biological target: Substance-P receptor (Homo sapiens) (UniProt P25103); assay: Binding affinity at tachykinin 2 receptor at 10 uM
Substance-P receptor (Homo sapiens), sequence (P25103 whole entry): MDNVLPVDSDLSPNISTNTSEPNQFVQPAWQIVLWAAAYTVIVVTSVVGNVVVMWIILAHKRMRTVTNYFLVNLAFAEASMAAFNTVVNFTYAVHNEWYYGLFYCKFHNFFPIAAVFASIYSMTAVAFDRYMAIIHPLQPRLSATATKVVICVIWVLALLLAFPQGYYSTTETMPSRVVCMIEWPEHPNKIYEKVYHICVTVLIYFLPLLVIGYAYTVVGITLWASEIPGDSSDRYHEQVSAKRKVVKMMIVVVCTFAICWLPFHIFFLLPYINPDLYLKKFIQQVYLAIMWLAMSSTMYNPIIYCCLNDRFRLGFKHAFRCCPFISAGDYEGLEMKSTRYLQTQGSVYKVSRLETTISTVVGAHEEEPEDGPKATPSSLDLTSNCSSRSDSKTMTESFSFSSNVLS

Rattus norvegicus [16] = assay: Inhibition of hexarelin induced food intake per 100 gm of body weight in rat at 80 ug/kg, sc after 6 hrs; format: functional; how it was run: as §3
Rattus norvegicus [17] = assay: Inhibition of hexarelin induced food intake per 100 gm of body weight in rat at 160 ug/kg, sc after 2 hrs; format: functional; how it was run: as §3
Rattus norvegicus [18] = assay: Inhibition of hexarelin induced food intake per 100 gm of body weight in rat at 160 ug/kg, sc after 6 hrs; format: functional; how it was run: as §3
Rattus norvegicus [19] = assay: Inhibition of hexarelin induced food intake per 100 gm of body weight in rat at 320 ug/kg, sc after 2 hrs; format: functional; how it was run: as §3
[20] = biological target: T1, Growth hormone secretagogue receptor type 1; assay: Agonist activity at GHSR1a expressed in CHO cells assessed as accumulation of intracellular calcium level; format: functional, cell-based; how it was run: as §1
Rattus norvegicus [21] = assay: Effect on growth hormone secretion in infant rat at 80 ug/kg, sc; format: functional; how it was run: as §2
Rattus norvegicus [22] = assay: Effect on food intake per 100 gm of body weight in rat at 80 ug/kg, sc after 2 hrs; format: functional; how it was run: as §3
Rattus norvegicus [23] = assay: Effect on food intake per 100 gm of body weight in rat at 80 ug/kg, sc after 6 hrs; format: functional; how it was run: as §3

| SMILES | IC50 [1] [nM] | Activity [2] [%] | Kb [3] [nM] | also measured |
| --- | --- | --- | --- | --- |
| COc1ccc(Cn2c(CCc3c[nH]c4ccccc34)nnc2[C@@H](Cc2c[nH]c3ccccc23)NC(=O)c2ccccn2)cc1 | 1.9 | 0 | 102 | – |
| COc1ccc(Cn2c(CCc3ccccc3)nnc2[C@@H](Cc2c[nH]c3ccccc23)NC(=O)C(C)(C)N)cc1 | 11 | 0 | 5 | Activity (Rattus norvegicus [4]): 5.28 ng/mL; Activity (Rattus norvegicus [5]): 220.52 ng/mL |
| COc1ccc(Cn2c(CCc3ccccc3)nnc2[C@@H](Cc2c[nH]c3ccccc23)NC(=O)c2ccncc2)c(OC)c1 | 58 | 0 | 93 | – |
| COc1ccc(Cn2c(CCc3ccccc3)nnc2[C@@H](Cc2c[nH]c3ccccc23)NC(=O)c2ccccn2)c(OC)c1 | 1.1 | 0 | 25 | inhibition in vivo at 0.08 mg/kg (Rattus norvegicus [6]): -98%; Activity [7]: Active; inhibition in vivo at 0.02 mg/kg (Rattus norvegicus [8]): -44%; Activity [9]: Active; Activity (Rattus norvegicus [4]): 13.06 ng/mL; Activity (Rattus norvegicus [10]): 0.56 g; Activity (Rattus norvegicus [11]): 0.56 g; Activity (Rattus norvegicus [5]): 138.39 ng/mL; Activity [12]: Active; Activity (Rattus norvegicus [13]): 0.02 g; Activity (Rattus norvegicus [14]): 1.23 g; Activity [15]: Active; Activity (Rattus norvegicus [16]): 0.02 g; Activity (Rattus norvegicus [17]): 0.21 g; Activity (Rattus norvegicus [18]): 0.21 g; Activity (Rattus norvegicus [19]): 1.23 g |
| COc1ccc(Cn2c(CCc3ccccc3)nnc2[C@@H](Cc2c[nH]c3ccccc23)NCc2ccccc2)c(OC)c1 | > 1000 | 20 | – | – |
| O=C(N[C@H](Cc1c[nH]c2ccccc12)c1nnc(CCc2c[nH]c3ccccc23)n1-c1ccccc1)c1ccccn1 | 160 | 0 | – | – |
| CCc1ccc(Cn2c(CCc3ccccc3)nnc2[C@@H](Cc2c[nH]c3ccccc23)NC(=O)c2ccccn2)cc1 | 67 | 0 | 513 | – |
| O=C(Cc1ccccn1)N[C@H](Cc1c[nH]c2ccccc12)c1nnc(CCc2c[nH]c3ccccc23)n1Cc1ccccc1 | 61 | 4 | 41 | – |
| COc1ccc(Cn2c(CCc3c[nH]c4ccccc34)nnc2[C@@H](Cc2c[nH]c3ccccc23)NC(=O)C2CCNCC2)cc1 | 0.6 | – | – | EC50 [20]: 1.6 nM |
| COc1ccc(Cn2c(CCc3ccccc3)nnc2[C@@H](Cc2c[nH]c3ccccc23)NC(=O)CCc2cccnc2)cc1 | 177 | 5 | – | – |
| O=C(Cc1ccccn1)N[C@H](Cc1c[nH]c2ccccc12)c1nnc(CCc2ccccc2)n1-c1ccccc1 | 700 | 0 | – | – |
| CCc1ccc(Cn2c(CCc3ccccc3)nnc2[C@@H](Cc2c[nH]c3ccccc23)NC(=O)Cc2cccnc2)cc1 | 480 | 3 | – | – |
| COc1ccc(-n2c(CCc3ccccc3)nnc2[C@@H](Cc2c[nH]c3ccccc23)NC(=O)c2ccccn2)c(OC)c1 | 33 | 0 | 65 | – |
| COc1ccc(-n2c(CCc3ccccc3)nnc2[C@@H](Cc2c[nH]c3ccccc23)NC(=O)c2cnccn2)c(OC)c1 | 300 | 1 | – | – |
| CCc1ccc(Cn2c(CCc3ccccc3)nnc2[C@@H](Cc2c[nH]c3ccccc23)NC(=O)c2ccncc2)cc1 | > 1000 | 0 | – | – |
| Cc1[nH]c2ccccc2c1C[C@@H](NC(=O)[C@@H](N)Cc1c[nH]cn1)C(=O)N[C@@H](C)C(=O)N[C@@H](Cc1c[nH]c2ccccc12)C(=O)N[C@H](Cc1ccccc1)C(=O)N[C@@H](CCCCN)C(N)=O [EXAMORELIN] (H-H[dTrp(2-Me)]AW[dF]K-NH2) | – | – | – | Activity (Rattus norvegicus [21]): 253.82 ng/mL; Activity (Rattus norvegicus [22]): 1.06 g; Activity (Rattus norvegicus [23]): 1.45 g |
| COc1ccc(Cn2c(CCc3ccccc3)nnc2[C@@H](Cc2c[nH]c3ccccc23)NC(=O)C(C)(C)N)c(OC)c1 | 60 | 0 | 17 | – |

| SMILES | IC50 [1] [nM] | Activity [2] [%] | Kb [3] [nM] | also measured |
| --- | --- | --- | --- | --- |
| CCc1ccc(-n2c(CCc3c[nH]c4ccccc34)nnc2[C@@H](Cc2c[nH]c3ccccc23)NC(=O)Cc2ccccn2)cc1 | 96 | 0 | 34 | – |
| COc1ccc(Cn2c(CCc3ccccc3)nnc2[C@@H](Cc2c[nH]c3ccccc23)NC(=O)Cc2ccccn2)cc1 | 3 | 6 | 6 | – |
| COc1ccc(Cn2c(CCc3ccccc3)nnc2[C@@H](Cc2c[nH]c3ccccc23)NC(=O)c2ccncc2)cc1 | 220 | 0 | – | – |
| COc1ccc(Cn2c(CCc3c[nH]c4ccccc34)nnc2[C@@H](Cc2c[nH]c3ccccc23)NC(=O)[C@H]2CCCC[C@H]2N)c(OC)c1 | 140 | 4 | 140 | – |
| COc1ccc(Cn2c(CCc3c[nH]c4ccccc34)nnc2[C@@H](Cc2c[nH]c3ccccc23)NC(=O)C(C)(C)N)c(OC)c1 | 108 | 0 | 14 | – |
| COc1ccc(Cn2c(CCc3c[nH]c4ccccc34)nnc2[C@@H](Cc2c[nH]c3ccccc23)NC(=O)c2ccccn2)c(OC)c1 | 1.8 | 0 | 19 | – |
| COc1ccc(Cn2c(CCc3c[nH]c4ccccc34)nnc2[C@@H](Cc2c[nH]c3ccccc23)NC(=O)c2cnccn2)c(OC)c1 | 18.5 | 0 | 97 | Activity (Rattus norvegicus [4]): 15.32 ng/mL; Activity (Rattus norvegicus [10]): 0.66 g; inhibition in vivo at 0.02 mg/kg (Rattus norvegicus [10]; Rattus norvegicus, sc, 6 h): 47%; Activity (Rattus norvegicus [11]): 0.66 g; Activity (Rattus norvegicus [5]): 173.61 ng/mL; Activity (Rattus norvegicus [13]): 0.23 g; Activity (Rattus norvegicus [14]): 0.21 g; Activity (Rattus norvegicus [16]): 0.23 g; Activity (Rattus norvegicus [17]): 0.29 g; Activity (Rattus norvegicus [18]): 0.31 g; Activity (Rattus norvegicus [19]): 0.2 g |
| COc1ccc(Cn2c(CCc3c[nH]c4ccccc34)nnc2[C@@H](Cc2c[nH]c3ccccc23)NC(=O)Cc2ccccn2)c(OC)c1 | 34 | 0 | 14 | – |
| CCc1ccc(Cn2c(CCc3ccccc3)nnc2[C@@H](Cc2c[nH]c3ccccc23)NC(=O)c2cnccn2)cc1 | 89 | 0 | 76 | – |
| CCc1ccc(-n2c(CCc3c[nH]c4ccccc34)nnc2[C@@H](Cc2c[nH]c3ccccc23)NC(=O)c2ccccn2)cc1 | 49 | 0 | 129 | – |
| COc1ccc(Cn2c(CCc3ccccc3)nnc2[C@@H](Cc2c[nH]c3ccccc23)NC(=O)c2ccccc2)c(OC)c1 | 11.8 | 31 | – | EC50 [20]: 16 nM |
| CCc1ccc(Cn2c(CCc3ccccc3)nnc2[C@@H](Cc2c[nH]c3ccccc23)NC(=O)Cc2ccccn2)cc1 | 51 | 0 | 124 | – |
| COc1ccc(Cn2c(CCc3ccccc3)nnc2[C@@H](Cc2c[nH]c3ccccc23)NC(=O)Cc2cccnc2)cc1 | 29 | 3 | 93 | – |
| COc1ccc(Cn2c(CCc3c[nH]c4ccccc34)nnc2[C@@H](Cc2c[nH]c3ccccc23)NC(=O)Cc2ccncc2)cc1 | 76 | 3 | 10 | – |
| COc1ccc(Cn2c(CCc3ccccc3)nnc2[C@@H](Cc2c[nH]c3ccccc23)NC(=O)c2ccccn2)cc1 | 0.7 | 0 | 12 | – |
| O=C(N[C@H](Cc1c[nH]c2ccccc12)c1nnc(CCc2ccccc2)n1-c1ccccc1)c1ccccn1 | 105 | 0 | – | – |
| COc1ccc(Cn2c(CCc3ccccc3)nnc2[C@@H](Cc2c[nH]c3ccccc23)NC(=O)Cc2ccncc2)cc1 | 270 | 6 | – | – |
